Data taken from ChEMBL document CHEMBL4376891, “Benzenesulfonamide Derivatives as Calcium/Calmodulin-Dependent Protein Kinase Inhibitors and Antiviral Agents against Dengue and Zika Virus Infections” (J Med Chem, 2020).
Calls of active or inactive are those of the source. The calls are words filed in the database; no cut-off is given here.

Tested on: dengue virus type 2
Assay: Antiviral activity against eGFP-fused Dengue virus 2 infected in human BE(2)-C cells assessed as viral infection level by measuring intensity of eGFP emission from infected cells at 1.56 uM incubated for 24 hrs relative to control
Format: functional
Conditions: not given
Method in brief: (§1)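 BE(2)C cells, in RPMI 1640 with 10% FBS, were infected with DENV-2-eGFP reporter virus (MOI 1) for 24 h with or without compound, using DMSO as solvent control. Cells were fixed in 4% paraformaldehyde and stained with Hoechst, then imaged by high-content analysis. eGFP intensity per cell number is given as % of solvent control. Values are means of 3 experiments.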
For `Cc1ccc(S(=O)(=O)N(CCCC(=O)C2CCCCCC2)c2ccccc2)cc1`, the Activity was 93.9%.
Work on `COc1ccc(S(=O)(=O)N(CCCC(C)=O)c2ccccc2)cc1` yielded an Activity of 92.8%.
`COc1ccc(S(=O)(=O)N(CCCC(=O)C2CCCCCC2)c2ccc3c(c2)CCCC3)cc1` gave an Activity of 87.2%.
In the case of `COc1ccc(S(=O)(=O)N(CCCC(=O)C2C3CC4CC(C3)CC2C4)c2ccccc2)cc1` (configuration not stated), the Activity is reported as 57.3%.
For `COc1ccc(S(=O)(=O)NCCCC(=O)c2ccc(F)cc2)cc1`, the Activity was 110.1%.
For `O=C(CCCN(c1ccccc1)S(=O)(=O)c1ccc(OC(F)(F)F)cc1)C1CCCC1`, the Activity was 102.6%.
`COc1ccc(S(=O)(=O)N(CCCC(=O)c2ccc(F)cc2)c2ccccc2)cc1` showed an Activity of 55.9%.
`COc1ccc(S(=O)(=O)N(CCCC(=O)C2CCCCCC2)C2CCCCC2)cc1` gave an Activity of 85.7%.
`COc1ccc(S(=O)(=O)N(CCCC(=O)C2CCCCCC2)c2ccc(C3CCCCC3)cc2)cc1` gave an Activity of 36.1%.
`COc1ccc(S(=O)(=O)N(CCCC(=O)C2CCC2)c2ccccc2)cc1` gave an Activity of 42.8%.
In the case of `O=C(CCCN(c1ccccc1)S(=O)(=O)c1ccc(Oc2ccccc2)cc1)C1CCCCCC1`, the Activity is reported as 74.7%.
For `COc1ccc(S(=O)(=O)N(CCCC(=O)C2CCCCC2)c2ccccc2)cc1`, the Activity was 68.9%.
Work on `COc1ccc(S(=O)(=O)N(C)CCCC(=O)c2ccc(F)cc2)cc1` yielded an Activity of 100%.
For `COc1ccc(S(=O)(=O)N(CCCC(=O)C2CCCC2)c2ccccc2)cc1`, the Activity was 34.6%.
For `COc1ccc(S(=O)(=O)N(CCCC(O)c2ccc(F)cc2)c2ccccc2)cc1` (configuration not stated), the Activity was 59.4%.
`COc1ccc(S(=O)(=O)N(CCO)c2ccccc2CN(C)C/C=C/c2ccc(Cl)cc2)cc1` showed an Activity of 30.5%.
Molecule `CN([C@@H](Cc1ccc(OS(=O)(=O)c2cccc3cnccc23)cc1)C(=O)N1CCN(c2ccccc2)CC1)S(=O)(=O)c1cccc2cnccc12` has an Activity of 33.5%.

Tested on: dengue virus type 2
Assay: Antiviral activity against eGFP-fused Dengue virus 2 infected in human BE(2)-C cells assessed as viral infection level by measuring intensity of eGFP emission from infected cells at 3.13 uM incubated for 24 hrs relative to control
Format: functional
Conditions: not given
Method in brief: as §1
For `Cc1ccc(S(=O)(=O)N(CCCC(=O)C2CCCCCC2)c2ccccc2)cc1`, the Activity was 76.9%.
With `COc1ccc(S(=O)(=O)N(CCCC(C)=O)c2ccccc2)cc1` the Activity was 100.8%.
For `COc1ccc(S(=O)(=O)N(CCCC(=O)C2CCCCCC2)c2ccc3c(c2)CCCC3)cc1`, the Activity was 21.5%.
`COc1ccc(S(=O)(=O)N(CCCC(=O)C2C3CC4CC(C3)CC2C4)c2ccccc2)cc1` (configuration not stated) gave an Activity of 51.1%.
For `COc1ccc(S(=O)(=O)NCCCC(=O)c2ccc(F)cc2)cc1`, the Activity was 122.6%.
Molecule `O=C(CCCN(c1ccccc1)S(=O)(=O)c1ccc(OC(F)(F)F)cc1)C1CCCC1` has an Activity of 118.2%.
With `COc1ccc(S(=O)(=O)N(CCCC(=O)c2ccc(F)cc2)c2ccccc2)cc1` the Activity was 39.3%.
With `COc1ccc(S(=O)(=O)N(CCCC(=O)C2CCCCCC2)C2CCCCC2)cc1` the Activity was 65.7%.
For `COc1ccc(S(=O)(=O)N(CCCC(=O)C2CCCCCC2)c2ccc(C3CCCCC3)cc2)cc1`, the Activity was 13.8%.
Molecule `COc1ccc(S(=O)(=O)N(CCCC(=O)C2CCC2)c2ccccc2)cc1` has an Activity of 33%.
Molecule `O=C(CCCN(c1ccccc1)S(=O)(=O)c1ccc(Oc2ccccc2)cc1)C1CCCCCC1` has an Activity of 73.4%.
Molecule `COc1ccc(S(=O)(=O)N(CCCC(=O)C2CCCCC2)c2ccccc2)cc1` has an Activity of 63.3%.
Work on `COc1ccc(S(=O)(=O)N(C)CCCC(=O)c2ccc(F)cc2)cc1` yielded an Activity of 100.9%.
`COc1ccc(S(=O)(=O)N(CCCC(=O)C2CCCC2)c2ccccc2)cc1` gave an Activity of 25.1%.
Molecule `COc1ccc(S(=O)(=O)N(CCCC(O)c2ccc(F)cc2)c2ccccc2)cc1` (configuration not stated) has an Activity of 48.5%.
`COc1ccc(S(=O)(=O)N(CCO)c2ccccc2CN(C)C/C=C/c2ccc(Cl)cc2)cc1` gave an Activity of 14.5%.
For `CN([C@@H](Cc1ccc(OS(=O)(=O)c2cccc3cnccc23)cc1)C(=O)N1CCN(c2ccccc2)CC1)S(=O)(=O)c1cccc2cnccc12`, the Activity was 22.3%.

Tested on: not listed separately
Assay: Cytotoxicity against human BE(2)-C cells assessed as cell proliferation at 6.25 uM incubated overnight by XTT assay relative to control
Format: cell-based
Conditions: read-out: Activity
For `Cc1ccc(S(=O)(=O)N(CCCC(=O)C2CCCCCC2)c2ccccc2)cc1`, the viability at 6.25 µM was 99.5%.
Work on `COc1ccc(S(=O)(=O)N(CCCC(C)=O)c2ccccc2)cc1` yielded a viability at 6.25 µM of 106%.
In the case of `COc1ccc(S(=O)(=O)N(CCCC(=O)C2CCCCCC2)c2ccc3c(c2)CCCC3)cc1`, the viability at 6.25 µM is reported as 104%.
In the case of `COc1ccc(S(=O)(=O)N(CCCC(=O)C2C3CC4CC(C3)CC2C4)c2ccccc2)cc1` (configuration not stated), the viability at 6.25 µM is reported as 96.7%.
`COc1ccc(S(=O)(=O)NCCCC(=O)c2ccc(F)cc2)cc1` gave a viability at 6.25 µM of 106%.
In the case of `O=C(CCCN(c1ccccc1)S(=O)(=O)c1ccc(OC(F)(F)F)cc1)C1CCCC1`, the viability at 6.25 µM is reported as 92.4%.
For `COc1ccc(S(=O)(=O)N(CCCC(=O)c2ccc(F)cc2)c2ccccc2)cc1`, the viability at 6.25 µM was 56.1%.
`COc1ccc(S(=O)(=O)N(CCCC(=O)C2CCCCCC2)C2CCCCC2)cc1` showed a viability at 6.25 µM of 97.5%.
Molecule `COc1ccc(S(=O)(=O)N(CCCC(=O)C2CCC2)c2ccccc2)cc1` has a viability at 6.25 µM of 93.9%.
With `O=C(CCCN(c1ccccc1)S(=O)(=O)c1ccc(Oc2ccccc2)cc1)C1CCCCCC1` the viability at 6.25 µM was 95.5%.
For `COc1ccc(S(=O)(=O)N(CCCC(=O)C2CCCCC2)c2ccccc2)cc1`, the viability at 6.25 µM was 107%.
`COc1ccc(S(=O)(=O)N(C)CCCC(=O)c2ccc(F)cc2)cc1` gave a viability at 6.25 µM of 106%.
Molecule `COc1ccc(S(=O)(=O)N(CCCC(O)c2ccc(F)cc2)c2ccccc2)cc1` (configuration not stated) has a viability at 6.25 µM of 76.3%.
For `COc1ccc(S(=O)(=O)N(CCO)c2ccccc2CN(C)C/C=C/c2ccc(Cl)cc2)cc1`, the viability at 6.25 µM was 84.3%.
`CN([C@@H](Cc1ccc(OS(=O)(=O)c2cccc3cnccc23)cc1)C(=O)N1CCN(c2ccccc2)CC1)S(=O)(=O)c1cccc2cnccc12` showed a viability at 6.25 µM of 65.7%.

Molecular target: Calcium/calmodulin-dependent protein kinase type II subunit alpha (Homo sapiens, UniProt Q9UQM7)
Sequence (Q9UQM7 whole entry): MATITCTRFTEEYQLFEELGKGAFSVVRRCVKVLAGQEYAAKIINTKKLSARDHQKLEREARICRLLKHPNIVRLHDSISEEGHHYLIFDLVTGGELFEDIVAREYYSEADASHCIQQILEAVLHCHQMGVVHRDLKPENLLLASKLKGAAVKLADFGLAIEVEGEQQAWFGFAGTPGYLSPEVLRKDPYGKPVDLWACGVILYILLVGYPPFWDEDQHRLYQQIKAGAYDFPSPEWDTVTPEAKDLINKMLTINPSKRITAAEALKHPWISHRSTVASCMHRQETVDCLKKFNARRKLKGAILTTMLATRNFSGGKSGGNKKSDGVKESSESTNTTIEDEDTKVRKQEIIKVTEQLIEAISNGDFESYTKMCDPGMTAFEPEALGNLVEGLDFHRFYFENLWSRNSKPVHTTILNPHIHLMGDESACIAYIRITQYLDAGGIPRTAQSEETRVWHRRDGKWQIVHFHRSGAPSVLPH
Assay: Inhibition of human CaMKIIalpha using calmodulin and syntide-2 incubated for 15 mins by ELISA
Conditions: not given
For `COc1ccc(S(=O)(=O)NCCCC(=O)c2ccc(F)cc2)cc1`, the inhibition was “Active”.
For `COc1ccc(S(=O)(=O)N(CCCC(O)c2ccc(F)cc2)c2ccccc2)cc1` (configuration not stated), the inhibition was “Active”.
`CN([C@@H](Cc1ccc(OS(=O)(=O)c2cccc3cnccc23)cc1)C(=O)N1CCN(c2ccccc2)CC1)S(=O)(=O)c1cccc2cnccc12` gave an IC50 of 1.03 µM.
